Data reported in article PMC11495195 (Drug Design, Development and Therapy, 2024).

Assays:
[1] = In vitro liver microsome stability, human; type: in vitro ADME; conditions: human liver microsomes; mean ± SD (n = 5)
Procedure, shortened: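 Test compound at 20 μM final was incubated with 0.5 mg/mL human or mouse liver microsomes and NADPH in 0.1 M phosphate buffer for 30 min at 37°C. The reaction was quenched with 2 volumes of cold acetonitrile plus internal standard, held overnight at −20°C and centrifuged. Supernatant was analysed by UPLC-MS/MS. 6-Hydroxycoumarin was the positive control; a no-NADPH blank was the negative control.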

[2] = Body weight and side-effects in H1299 xenograft mice; type: in vivo; conditions: 6 mg/kg intraperitoneal; for body weight change: after 21 days of administration
Procedure, shortened: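 Female BALB/c nude mice, 5 weeks old, kept pathogen-free, received 1.4 × 10^6 NCI-H1299 cells subcutaneously. At about 75 mm3 tumours, mice were randomised (n = 5). Dosing was intraperitoneal at 6 mg/kg: vehicle (2% DMSO, 30% PEG-400, 68% ddH2O) or test compound daily for 21 days, doxorubicin every 3 days. Body weight was weighed every 3 days; mean ± SEM.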

PDHK1 = PDHK1 (Homo sapiens, UniProt Q15118); assay: In vitro PDHK activity assay; type: biochemical; conditions: read-out: Inhibition% at 10 µM, PDHK1, 10 µM; mean ± SD (n = 5)
Chain of PDHK1 (Q15118 29-436): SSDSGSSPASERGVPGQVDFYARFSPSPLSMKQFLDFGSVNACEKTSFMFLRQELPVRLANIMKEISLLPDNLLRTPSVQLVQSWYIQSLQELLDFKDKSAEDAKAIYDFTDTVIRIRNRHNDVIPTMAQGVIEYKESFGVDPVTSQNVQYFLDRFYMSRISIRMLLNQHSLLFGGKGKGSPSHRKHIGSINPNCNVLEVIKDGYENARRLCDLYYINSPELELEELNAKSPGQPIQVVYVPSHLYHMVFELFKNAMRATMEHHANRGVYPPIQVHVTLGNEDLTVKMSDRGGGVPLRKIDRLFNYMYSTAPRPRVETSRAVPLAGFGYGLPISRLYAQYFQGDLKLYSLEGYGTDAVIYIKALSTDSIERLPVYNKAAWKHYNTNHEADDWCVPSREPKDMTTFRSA

| CLint [1] | inhibition at 10 µM (PDHK1) | Structure (SMILES) | other side-effects ([2]; 21 days) | body weight change [2] |
| --- | --- | --- | --- | --- |
| 29.7 µL/min/mg |  | CC(C)Oc1ccc(S(=O)(=O)c2ccc(Oc3cc(OCC(N)=O)c(C(=O)C(Cl)Cl)cc3[N+](=O)[O-])cc2)cc1 [Compound 32, 2-(2-(2,2-Dichloroacetyl)-5-(4-((4-isopropoxyphenyl)sulfonyl)phenoxy)-4-nitrophenoxy)acetamide] | No other side-effects were observed | decreased very little |
|  |  | COc1cccc2c1C(=O)c1c(O)c3c(c(O)c1C2=O)C[C@@](O)(C(=O)CO)C[C@@H]3O[C@H]1C[C@H](N)[C@H](O)[C@H](C)O1 [DOX, doxorubicin, reference compound] |  | significant body weight loss |
|  | 26.5 to 30.1% | O=C1c2ccccc2C(=O)c2c(Oc3ccc(C(=O)C(Cl)Cl)cc3[N+](=O)[O-])cccc21 [Compound 18, 1-(4-(2,2-Dichloroacetyl)-2-nitrophenoxy)anthracene-9,10-dione] |  |  |
